Active and inactive are the calls of the source.

Data set [1] has as its target T1, Prostaglandin G/H synthase 2 (Homo sapiens) (UniProt P35354).
T1 sequence (whole entry): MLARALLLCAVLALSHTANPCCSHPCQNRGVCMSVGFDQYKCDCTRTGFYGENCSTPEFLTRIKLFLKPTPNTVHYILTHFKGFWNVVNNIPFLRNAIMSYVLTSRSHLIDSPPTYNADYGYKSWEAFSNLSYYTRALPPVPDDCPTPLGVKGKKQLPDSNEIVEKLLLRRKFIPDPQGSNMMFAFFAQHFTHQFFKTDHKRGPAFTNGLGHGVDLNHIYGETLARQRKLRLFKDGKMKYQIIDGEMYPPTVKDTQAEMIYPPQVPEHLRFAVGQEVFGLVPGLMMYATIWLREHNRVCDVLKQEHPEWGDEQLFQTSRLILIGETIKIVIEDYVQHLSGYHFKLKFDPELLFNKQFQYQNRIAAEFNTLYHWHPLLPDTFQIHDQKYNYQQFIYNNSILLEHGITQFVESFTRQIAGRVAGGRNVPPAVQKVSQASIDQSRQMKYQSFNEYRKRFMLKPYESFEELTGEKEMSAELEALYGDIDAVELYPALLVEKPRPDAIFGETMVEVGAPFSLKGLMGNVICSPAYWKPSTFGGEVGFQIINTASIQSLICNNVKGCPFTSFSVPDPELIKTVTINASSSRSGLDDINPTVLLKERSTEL
The conditions noted are these: at 100 µM.

For data set [2], the target named is Transient receptor potential cation channel subfamily V member 1 (Mus musculus) (UniProt Q704Y3). As to the kind of experiment: Agonist activity at recombinant mouse TRPV1 expressed in HEK293 cells assessed as increase in calcium influx up to 10 uM measured for 380 sec by Fluo-4 dye based FLIPR assay. The format is cell-based. The gist of the method:
(§1)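 mTRPV1-transfected HEK293 cells; Ca2+ influx followed over time and quantified as area under the curve; capsaicin as positive control. Experiments repeated twice, each in triplicate.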

Data set [3] has as its target T2, Prostaglandin G/H synthase 1 (Ovis aries) (UniProt P05979).
T2 sequence (whole entry): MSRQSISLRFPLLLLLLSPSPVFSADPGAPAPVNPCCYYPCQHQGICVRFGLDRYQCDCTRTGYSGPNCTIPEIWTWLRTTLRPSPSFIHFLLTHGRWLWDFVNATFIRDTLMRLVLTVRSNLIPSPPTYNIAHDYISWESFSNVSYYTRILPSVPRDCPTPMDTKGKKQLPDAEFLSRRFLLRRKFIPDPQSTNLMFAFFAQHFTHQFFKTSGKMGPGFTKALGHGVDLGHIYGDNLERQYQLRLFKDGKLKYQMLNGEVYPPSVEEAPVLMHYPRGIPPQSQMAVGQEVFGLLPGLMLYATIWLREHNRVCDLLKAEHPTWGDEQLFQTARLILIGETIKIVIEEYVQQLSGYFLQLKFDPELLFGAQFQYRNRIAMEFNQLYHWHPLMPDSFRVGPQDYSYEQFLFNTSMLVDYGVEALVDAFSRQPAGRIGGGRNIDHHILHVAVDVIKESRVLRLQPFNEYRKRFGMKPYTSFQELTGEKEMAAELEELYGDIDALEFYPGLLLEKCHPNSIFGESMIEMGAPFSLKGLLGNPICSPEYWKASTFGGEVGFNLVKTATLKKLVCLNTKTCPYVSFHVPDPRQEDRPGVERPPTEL
As to the kind of experiment: Inhibition of ovine COX1 at 100 uM using arachidonic acid as substrate after 2 mins by fluorometric substrate-based fluorescence assay relative to control.

Data set [4] has as its system Rattus norvegicus. As to the kind of experiment: Induction of mechanical allodynia in Sprague-Dawley rat assessed as decrease in contralateral hind paw withdrawal threshold at 3 ug administered as intraplantar injection measured up to 150 mins post dose by Von Frey assay. The following applies: in vivo, other, 2.5 h. The method in brief:
(§2)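 Naive male Sprague Dawley rats, n = 6; methyl esters given by intraplantar injection in 1:9 EtOH/saline. Mechanical withdrawal thresholds measured with an electronic von Frey aesthesiometer over a time course, ipsilateral and contralateral paws. Data analysed by two-way ANOVA with Holm-Sidak post hoc test.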

The test system of data set [5] is Rattus norvegicus. As to the kind of experiment: Induction of mechanical allodynia in Sprague-Dawley rat assessed as decrease in withdrawal threshold at 1 ug administered as intraplantar injection measured up to 150 mins post dose by Von Frey assay. The arrangement: scale not given: the % may be the effect or the level left. The conditions noted are these: in vivo, other, 2.5 h. The gist of the method: as §2

Data set [6] concerns Rattus norvegicus. Kind of data set: Induction of mechanical allodynia in Sprague-Dawley rat assessed as decrease in ipsilateral hind paw withdrawal threshold administered as intraplantar injection measured up to 150 mins post dose by Von Frey assay. The following applies: in vivo, other, 2.5 h. The method in brief:
as §2

Data set [7] deals with Rattus norvegicus. As to the kind of experiment: Induction of mechanical allodynia in Sprague-Dawley rat assessed as decrease in withdrawal threshold at 100 ng administered as intraplantar injection by Von Frey assay relative to control. The arrangement: scale not given: the % may be the effect or the level left. The conditions noted are these: in vivo, other. The method in brief: as §2

For data set [8], the target named is Transient receptor potential cation channel subfamily V member 1 (Mus musculus) (UniProt Q704Y3). Kind of data set: Agonist activity at recombinant mouse TRPV1 expressed in HEK293 cells assessed as increase in calcium influx at 10 uM measured for 380 sec by Fluo-4 dye based FLIPR assay. The format is cell-based. The method in brief:
as §1

Sequence of Transient receptor potential cation channel subfamily V member 1 (Mus musculus) (Q704Y3 whole entry): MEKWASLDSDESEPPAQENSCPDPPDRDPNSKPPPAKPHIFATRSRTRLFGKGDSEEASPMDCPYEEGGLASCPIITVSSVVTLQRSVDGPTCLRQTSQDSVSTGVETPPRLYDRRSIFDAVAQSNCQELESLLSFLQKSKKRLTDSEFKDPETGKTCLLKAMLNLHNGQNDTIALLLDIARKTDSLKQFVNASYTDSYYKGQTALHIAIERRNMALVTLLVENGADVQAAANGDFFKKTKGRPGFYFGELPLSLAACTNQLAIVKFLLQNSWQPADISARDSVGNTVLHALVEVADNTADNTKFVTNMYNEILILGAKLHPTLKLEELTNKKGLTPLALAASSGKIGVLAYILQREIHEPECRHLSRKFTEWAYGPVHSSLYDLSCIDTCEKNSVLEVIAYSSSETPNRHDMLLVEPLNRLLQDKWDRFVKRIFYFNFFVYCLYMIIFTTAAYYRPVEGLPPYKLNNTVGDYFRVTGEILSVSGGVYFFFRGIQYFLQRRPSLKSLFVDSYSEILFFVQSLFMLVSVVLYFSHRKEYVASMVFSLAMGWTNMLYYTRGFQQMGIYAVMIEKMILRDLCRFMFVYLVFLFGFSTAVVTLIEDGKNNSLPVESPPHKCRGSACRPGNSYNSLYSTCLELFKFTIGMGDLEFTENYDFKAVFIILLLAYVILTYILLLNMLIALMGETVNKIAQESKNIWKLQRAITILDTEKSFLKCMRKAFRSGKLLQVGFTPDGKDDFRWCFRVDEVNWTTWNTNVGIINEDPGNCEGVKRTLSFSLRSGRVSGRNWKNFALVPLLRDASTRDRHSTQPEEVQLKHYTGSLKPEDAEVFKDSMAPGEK

Take `O=C(O)CCC/C=C\C/C=C\C/C=C\C/C=C\CCCCCO`: the inhibition in data set [1] amounted to 0%; in data set [3] it was 27.5%. In data set [2], the outcome was inactive. Further, the Activity result in the data set on Rattus norvegicus [4] was “Non-Toxic”; in the data set with Rattus norvegicus [5], 30%; in the data set with Rattus norvegicus [6] it was “Dose-dependent effect”.

Consider `CCCCC[C@H](O)/C=C/[C@H]1[C@H](O)CC(=O)[C@@H]1C/C=C\CCCC(=O)O` [DINOPROSTONE], for which, in the data set on Rattus norvegicus [7], the Activity worked out at 60%.

As for `O=C(O)CCC/C=C\C/C=C\C/C=C\C/C=C\C/C=C\CCO`, the inhibition in data set [1] turned out to be 0%; in data set [3] it was 37.1%. The Activity entry in the data set on Rattus norvegicus [5] was “Non-Toxic”. Further, in data set [8], the result was Active.

As for `O=C(O)CC/C=C\C/C=C\C/C=C\C/C=C\C/C=C\C/C=C\CCO`, the inhibition in data set [1] is 1%; in data set [3], 38.1%. In addition, in the data set on Rattus norvegicus [5], the Activity result is recorded as “Non-Toxic”. Further, in data set [8], the result was Active.

Source of the values: ChEMBL document CHEMBL4000209, “Chemical synthesis and biological evaluation of ω-hydroxy polyunsaturated fatty acids” (Bioorg Med Chem Lett, 2017).
